Screening results from PubChem BioAssay.
SENP1 inh = SENP1 (human) catalytic domain inhibition; Q9P0U3; recombinant SENP1 catalytic domain, CyPet-SUMO1-YPet FRET cleavage; inhibition, % at 10 µM; 0.21% of 360,000 active; AID 624204;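 active = inhibition at least 30% at 10 µM, raw YFP signal under a set limit, fluorescence ratio 0.5 to 1.5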
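Material: hSENP1 catalytic domain, recombinant; medium: Tris pH 8 with BME, BSA, NP40 and catalase; compound: single concentration of 10 µM compound, 0.5% DMSO final; technique: FRET read of cyan and yellow fluorescence; timing: 50 min enzyme reaction, room temperature, light-protected; reagent: SFCypet-SUMO1-SFYpet substrate at 25 nM; control set: no-enzyme low, enzyme-DMSO high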
FXN GAA850 act = increases GAA850 frataxin promoter reporter activity | HEK293 lucGAA850 FXN promoter luciferase reporter, 24 h; percent of 10 µM SAHA response | activation, % at 6 µM | 0.56% of 360,000 active;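 active = activation above the average of all compounds screened plus 3 SD, cutoff fixed separately per campaign, cut at about 7.5% in these data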
AHR activator = human AHR activation. P35869. AHR-responsive luciferase reporter cells, luminescence. activation, % at 5 µM. 2.5% of 320,000 active. AID 2796; in the data active = activation above about 47%
HDAC3 inhib = inhibitors of human histone deacetylase 3 | O15379 | recombinant HDAC3, fluorogenic peptide/trypsin coupled, fluorescence | inhibition, % at 8.3 µM | 0.15% of 320,000 active; in the data active = inhibition above about 26%, passing the limit was not always enough
Target sequence (O15379 whole entry, looked up): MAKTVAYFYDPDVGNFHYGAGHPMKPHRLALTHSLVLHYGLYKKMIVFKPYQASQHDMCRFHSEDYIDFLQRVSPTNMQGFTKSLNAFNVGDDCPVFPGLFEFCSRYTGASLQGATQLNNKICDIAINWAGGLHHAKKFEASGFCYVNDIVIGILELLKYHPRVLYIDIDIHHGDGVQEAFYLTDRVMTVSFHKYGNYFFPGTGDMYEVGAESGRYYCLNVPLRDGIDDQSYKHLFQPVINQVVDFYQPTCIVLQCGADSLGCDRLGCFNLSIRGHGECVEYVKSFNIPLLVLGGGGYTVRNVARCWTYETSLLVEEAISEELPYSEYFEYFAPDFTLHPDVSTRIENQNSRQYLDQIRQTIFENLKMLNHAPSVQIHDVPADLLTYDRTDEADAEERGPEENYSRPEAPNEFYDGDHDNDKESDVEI
M18AAP inhibitor = blocks P. falciparum M18 aspartyl aminopeptidase. recombinant PfM18AAP, H-Glu-NHMec fluorogenic cleavage. inhibition, % at 7.35 µM. 1.2% of 290,000 active. AID 1822;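 active = inhibition above the campaign mean inhibition over all tested compounds plus 3 SD, cut at about 28% in these data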
Fh CTSL1 inh = blocks F. hepatica cathepsin L1 in PFM18AAP counter-screen; recombinant F. hepatica cathepsin L1, Z-Leu-Arg-MCA fluorescence; inhibition, % at 5.96 µM; 0.49% of 300,000 active;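 active = inhibition above the mean of all tested compounds plus 3 SD, set per screening campaign, cut at about 17% in these data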
AHR act cf = confirmation of human aryl hydrocarbon receptor activators; activation, % at 9 µM; AID 2845; 87% of 2,300 active; shares compounds with AHR activator; human cells, AHR-responsive luciferase reporter, luminescence; in the data active = activation above about 49%;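 also: HepG2 hepatoma cells carrying a DRE-driven firefly luciferase reporter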
PXR counter = counter-screen for AHR activators: human PXR activators. shares compounds with AHR activator. cell-based PXR reporter, luciferase luminescence. activation, % at 11.6 µM. 88% of 2,300 active. AID 434939; in the data active = activation above about 11%;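 also: human hepatoma DPX-2 cells expressing full-length human PXR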
Numbers stand for hits; - = inactive; . = no result given. Sampled rows, rich in hits. Any-hit rate of the full collection: about 4.2%.

SMILES	SENP1 inh	FXN GAA850 act	AHR activator	HDAC3 inhib	M18AAP inhibitor	Fh CTSL1 inh	AHR act cf	PXR counter
CCCc1cc(=O)n2[nH]c(C)c(-c3ccc(OC)cc3)c2n1	-	-	-	-	-	-	.	.
N#C/C(=C\c1ccc(-c2ccc(F)cc2)o1)C(=O)Nc1nc(-c2cccs2)cs1	-	-	142	-	-	-	58	22
CSc1nc(N)c2c3c(sc2n1)COC(C(C)C)C3 (centres undefined)	-	-	97	-	-	-	109	18
CS(=O)(=O)N(CC(=O)O)c1ccc(C23CC4CC(CC(C4)C2)C3)cc1	-	-	-	-	-	-	.	.
Cc1[nH]c2ccccc2c1C(=O)COc1ccccc1	-	-	135	-	-	-	128	30
CC(=O)c1c(C)[nH]c(C(=O)Nc2ccc(Cl)c(S(=O)(=O)N(C)C)c2)c1C	-	-	81	-	-	-	83	53
Cc1ccc(C(=O)Nc2sc(C(=O)N(C)C)c(C)c2C#N)cc1	-	-	-	-	-	-	.	.
N#CC1=C(N)Nc2nc3ccccc3n2C1c1ccc(F)cc1 (centres undefined)	-	-	94	-	-	-	80	62
CCc1ccc(CN(C)C(=O)CCc2nnc(Cc3cccc(C)c3)o2)nc1	-	-	-	-	-	-	.	.
CCOc1cc(N2CCOCC2)c(OCC)cc1NC(=O)CN1C(=O)NC2(CCCCC2)C1=O	-	-	-	-	.	.	.	.
Cc1ccc(NCCC(=O)c2cccs2)cc1Cl	-	-	86	-	-	-	69	12
CCOC(=O)[C@]12CCC=C1N(Cc1cccc3ccccc13)C(=O)[C@H](CC(=O)NCCCN1CCCC1=O)C2	-	.	.	.	.	.	.	.
Cc1ccc2nc(-c3ccncc3)[nH]c2c1	-	-	134	-	-	-	87	21
COc1cccc(NC(=S)Nc2cccc3ccccc23)c1	-	-	88	-	-	-	-	105
CCOC(=O)C1C(=O)NC(SC)=C(C#N)C1c1ccccc1F (centres undefined)	-	-	-	-	-	-	.	.
COc1ccc(O)c(-c2cc(-c3ccc(F)cc3)n[nH]2)c1	-	-	96	-	-	-	159	15
COC(=O)c1ccc(-c2nc(CN3CCN(C(=O)c4ccco4)CC3)c(C)o2)cc1	-	-	.	.	.	.	.	.
Cc1cc(C(=O)Nc2ccccc2[N+](=O)[O-])cs1	-	-	-	-	-	-	.	.
CCCCN(C=O)c1c(CC)nc2c(OCc3ccc(Cl)cc3)cccn12	-	-	.	.	.	.	.	.
Clc1ccc2c(c1)C(c1cccs1)=NNC(c1cccnc1)=N2	-	-	105	-	-	-	56	50
Nc1c2c(nc3ccccc13)N(C1CCCCC1)CC2	-	-	-	-	.	-	.	.
O=C(N[C@@H](Cc1ccccc1)C(=O)OCc1ccccc1)c1ccco1	-	-	-	-	.	.	.	.
CN1CCN(c2ccc(Cl)cc2NC(=O)C2COc3ccccc3O2)CC1 (centres undefined)	-	-	108	-	-	-	90	30
CNC(=O)OCc1ncn(-c2ccccc2)c1COC(=O)NC	-	.	.	.	.	.	.	.
CCCNC(=O)N(C)C[C@H]1Oc2ncc(Br)cc2C(=O)N([C@H](C)CO)C[C@H]1C	-	-	.	.	.	.	.	.
CC(C)CC(=O)NC(=S)Nc1nc(-c2cccc3ccccc23)cs1	-	-	80	-	-	-	53	29
O=C(N/N=C/c1c[nH]c2ccccc12)c1cc(-c2cccc3ccccc23)n[nH]1	-	-	92	-	-	-	-	-
Cc1cc(N/N=C/c2ccccc2O)nc(N2CCOCC2)n1	-	-	-	-	-	-	.	.
Cc1sc(NC(=O)C2CCCCC2C(=O)O)c(C(N)=O)c1-c1ccccc1 (centres undefined)	-	-	-	-	-	-	.	.
